System: Rattus norvegicus
Assay: Antiarrhythmic activity in aconitine-intoxicated iv dosed Ivanovas rat assessed as inhibition of ventricular dysfunction
Format: functional, Heart
Conditions: not given
Summary of the method: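 Male Ivanovas rats (300–350 g) were anaesthetised with urethane 1.25 g/kg ip. Compound was given iv at 5 mg/kg 5 min before saphenous vein infusion of aconitine ([…], 0.1 ml/min). Lead II ECG was recorded every 30 s. Read-out was aconitine per 100 g causing ventricular extrasystoles, tachycardia and fibrillation versus untreated controls. Used 24 rats/compound; Student's t-test.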

In order of rising LD100 increase:
1. CCN(CC)CC(=O)Nc1c(C)cccc1C [LIDOCAINE]  65%
2. CCN(CC)CCNC(=O)c1ccc(N)cc1 [PROCAINAMIDE]  65%
3. COc1cccc(NC(=O)c2c(NC(=O)c3ccccc3)sc3c2CCCC3)c1  67.9%
4. N=c1oc(-c2ccccc2)nc2sc3c(c12)CCCC3  68.15%
5. COc1cccc(-n2c(-c3ccccc3)nc3sc4c(c3c2=O)CCCC4)c1  70.1%
6. N#Cc1c(NC(=O)CCl)sc2c1CCCC2  73.1%
7. N#Cc1c(/N=C/c2ccccc2)sc2c1CCCC2  73.6%
8. COc1cccc(NC(=O)c2c(NC(=O)/C=C/c3ccccc3)sc3c2CCCC3)c1  74.6%
9. COc1cccc(-n2nnc3sc4c(c3c2=O)CCCC4)c1  75%
10. COc1cccc(-n2c(=S)[nH]c3sc4c(c3c2=O)CCCC4)c1  76%
11. N#Cc1c(NC(=O)/C=C/c2ccccc2)sc2c1CCCC2  77.5%
12. N=c1oc(/C=C/c2ccccc2)nc2sc3c(c12)CCCC3  80.1%
13. COc1cccc(-n2c(/C=C/c3ccccc3)nc3sc4c(c3c2=O)CCCC4)c1  82%
14. N#Cc1c(-n2c(O)csc2=N)sc2c1CCCC2  82.1%
15. N#Cc1c(NC(=S)NC(=O)c2ccccc2)sc2c1CCCC2  84%
16. N#Cc1c(N2C(=S)N=C(c3ccccc3)OC2c2ccccc2)sc2c1CCCC2 (centres undefined)  84%
17. N=c1c2c3c(sc2nc(S)n1C(=O)c1ccccc1)CCCC3  84.3%

System: not listed separately
Assay: Acute toxicity in rat
Format: organism-based
Conditions: in vivo

In order of rising LD50:
1. O=C1CC2(CCCC2)CC(=O)N1CCCCN1CCN(c2ncccn2)CC1 [BUSPIRONE]  113 mg/kg
2. COc1cccc(NC(=O)c2c(N)sc3c2CCCC3)c1  121 mg/kg
3. COc1cccc(-n2nnc3sc4c(c3c2=O)CCCC4)c1  124 mg/kg
4. COc1cccc(-n2c(-c3ccccc3)nc3sc4c(c3c2=O)CCCC4)c1  136 mg/kg
5. N#Cc1c(N)sc2c1CCCC2  152 mg/kg
6. N#Cc1c(NC(=S)NC(=O)c2ccccc2)sc2c1CCCC2  175 mg/kg
7. N#Cc1c(NC(=O)/C=C/c2ccccc2)sc2c1CCCC2  186 mg/kg
8. N#Cc1c(NC(=O)CCl)sc2c1CCCC2  194 mg/kg
9. COc1cccc(-n2c(=S)[nH]c3sc4c(c3c2=O)CCCC4)c1  210 mg/kg
10. N=c1c2c3c(sc2nc(S)n1C(=O)c1ccccc1)CCCC3  221 mg/kg
11. N=c1oc(-c2ccccc2)nc2sc3c(c12)CCCC3  224 mg/kg
12. N#Cc1c(N2C(=O)C=CC2=O)sc2c1CCCC2  234 mg/kg
13. COc1cccc(NC(=O)c2c(NC(=O)c3ccccc3)sc3c2CCCC3)c1  236 mg/kg
14. COc1cccc(-n2c(/C=C/c3ccccc3)nc3sc4c(c3c2=O)CCCC4)c1  243 mg/kg
15. N=c1oc(/C=C/c2ccccc2)nc2sc3c(c12)CCCC3  244 mg/kg
16. N#Cc1c(/N=C/c2ccccc2)sc2c1CCCC2  246 mg/kg
17. N#Cc1c(-n2c(O)csc2=N)sc2c1CCCC2  274 mg/kg
18. COc1cccc(NC(=O)c2c(NC(=O)/C=C/c3ccccc3)sc3c2CCCC3)c1  276 mg/kg
19. N#Cc1c(N2C(=S)N=C(c3ccccc3)OC2c2ccccc2)sc2c1CCCC2 (centres undefined)  297 mg/kg

System: Mus musculus
Assay: Antianxiety activity in ip dosed Albino mouse assessed as increase in locomotor activity after 30 mins relative to Diazepam
Format: functional
Conditions: not given

In order of rising Ratio:
1. N#Cc1c(N)sc2c1CCCC2  1
2. COc1cccc(NC(=O)c2c(NC(=O)c3ccccc3)sc3c2CCCC3)c1  2
3. N#Cc1c(/N=C/c2ccccc2)sc2c1CCCC2  2
4. N#Cc1c(N2C(=O)C=CC2=O)sc2c1CCCC2  3
5. N#Cc1c(NC(=O)CCl)sc2c1CCCC2  3
6. N=c1oc(-c2ccccc2)nc2sc3c(c12)CCCC3  3
7. COc1cccc(-n2c(=S)[nH]c3sc4c(c3c2=O)CCCC4)c1  3
8. COc1cccc(-n2nnc3sc4c(c3c2=O)CCCC4)c1  4
9. COc1cccc(NC(=O)c2c(N)sc3c2CCCC3)c1  4
10. COc1cccc(-n2c(-c3ccccc3)nc3sc4c(c3c2=O)CCCC4)c1  5
11. COc1cccc(NC(=O)c2c(NC(=O)/C=C/c3ccccc3)sc3c2CCCC3)c1  5
12. N#Cc1c(NC(=O)/C=C/c2ccccc2)sc2c1CCCC2  5
13. N=c1c2c3c(sc2nc(S)n1C(=O)c1ccccc1)CCCC3  5
14. N=c1oc(/C=C/c2ccccc2)nc2sc3c(c12)CCCC3  6
15. COc1cccc(-n2c(/C=C/c3ccccc3)nc3sc4c(c3c2=O)CCCC4)c1  7
16. N#Cc1c(NC(=S)NC(=O)c2ccccc2)sc2c1CCCC2  10
17. N#Cc1c(-n2c(O)csc2=N)sc2c1CCCC2  12
18. N#Cc1c(N2C(=S)N=C(c3ccccc3)OC2c2ccccc2)sc2c1CCCC2 (centres undefined)  16

From ChEMBL document CHEMBL1629505, “Antiarrhythmic, serotonin antagonist and antianxiety activities of novel substituted thiophene derivatives synthesized from 2-amino-4,5,6,7-tetrahydro-N-phenylbenzo[b]thiophene-3-carboxamide” (Eur J Med Chem, 2010)
